Experimental data published in publication PMC3563241 (Nuclear medicine and biology, 2012).
Values joined by “and” are separate entries in the source; they are usually repeats but may differ in a detail not shown here. Equal values may be shown once.

What was measured:
[1] = tested on: B16F10 tumor-bearing mice; experiment: Small animal PET/CT imaging of B16F10 tumor-bearing mice; format: in vivo, C57BL/6 mice; settings: 2 h post-injection
Summary of the method: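 Mice bearing B16F10 tumours received the ⁶⁴Cu-labelled conjugate by tail vein, 100 μCi (667 ng); half of the doses were premixed with 100 μg unlabelled ligand. PET/CT was done at 2 and 24 h under 1–2% isoflurane, with 15 or 30 min static scans and MAP reconstruction. CT-guided ROIs gave maximum SUV (nCi/mL × weight/injected dose), and tumour:background ratios were taken from MIP images (n = 2).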

[2] = target: integrin α4β1 (VLA-4) (Mus musculus, UniProt P09055+Q00651); experiment: Saturation binding assay in B16F10 melanoma cells; settings: 4 °C, 2 h, 0.1–80 nM
Summary of the method: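 Binding medium was HBSS with 0.1% BSA and 1 mM Mn²⁺. Nonspecific binding was measured with 12 μg unlabelled ligand. After 2 h on ice, cells were rinsed, lysed in 0.5% SDS and gamma-counted. Counts were normalised to BCA protein, n=3 per point.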

[3] = Biodistribution studies in B16F10 tumor-bearing mice; format: in vivo, C57BL/6 mice; settings: C57BL/6, mouse, iv, total radioactivity; for tissue uptake at 2 h: 14 μCi (14 ng); for tissue to tissue ratio at 2 h: 14 ng
Summary of the method: (§1)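 Subcutaneous B16F10 tumours (1 × 10⁷ cells in PBS:Matrigel 1:1) grown 14–21 d in 7-wk-old C57BL/6 mice. Mice (n = 5/group) were given the ⁶⁴Cu-labelled conjugate i.v., 14 μCi (14 ng; 1000 μCi/μg); the blocking group's dose was premixed with 50 μg unlabelled ligand. Animals were killed at 2 h, and tissues and tumour were weighed and gamma-counted. %ID/g was decay-corrected against an injected-dose standard; mean±SD.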

[4] = tested on: B16F10 tumor-bearing mice; experiment: as above; format: in vivo, C57BL/6 mice; settings: 2 h, co-administered with excess cold LLP2A (50 μg)
Summary of the method: as §1

[5] = tested on: B16F10 tumor-bearing mice; settings: 2 h post-injection, 5 μCi (12.5 ng); previously published data; cited from earlier work

integrin α4β1 (VLA-4), sequence (Q00651 41-1039): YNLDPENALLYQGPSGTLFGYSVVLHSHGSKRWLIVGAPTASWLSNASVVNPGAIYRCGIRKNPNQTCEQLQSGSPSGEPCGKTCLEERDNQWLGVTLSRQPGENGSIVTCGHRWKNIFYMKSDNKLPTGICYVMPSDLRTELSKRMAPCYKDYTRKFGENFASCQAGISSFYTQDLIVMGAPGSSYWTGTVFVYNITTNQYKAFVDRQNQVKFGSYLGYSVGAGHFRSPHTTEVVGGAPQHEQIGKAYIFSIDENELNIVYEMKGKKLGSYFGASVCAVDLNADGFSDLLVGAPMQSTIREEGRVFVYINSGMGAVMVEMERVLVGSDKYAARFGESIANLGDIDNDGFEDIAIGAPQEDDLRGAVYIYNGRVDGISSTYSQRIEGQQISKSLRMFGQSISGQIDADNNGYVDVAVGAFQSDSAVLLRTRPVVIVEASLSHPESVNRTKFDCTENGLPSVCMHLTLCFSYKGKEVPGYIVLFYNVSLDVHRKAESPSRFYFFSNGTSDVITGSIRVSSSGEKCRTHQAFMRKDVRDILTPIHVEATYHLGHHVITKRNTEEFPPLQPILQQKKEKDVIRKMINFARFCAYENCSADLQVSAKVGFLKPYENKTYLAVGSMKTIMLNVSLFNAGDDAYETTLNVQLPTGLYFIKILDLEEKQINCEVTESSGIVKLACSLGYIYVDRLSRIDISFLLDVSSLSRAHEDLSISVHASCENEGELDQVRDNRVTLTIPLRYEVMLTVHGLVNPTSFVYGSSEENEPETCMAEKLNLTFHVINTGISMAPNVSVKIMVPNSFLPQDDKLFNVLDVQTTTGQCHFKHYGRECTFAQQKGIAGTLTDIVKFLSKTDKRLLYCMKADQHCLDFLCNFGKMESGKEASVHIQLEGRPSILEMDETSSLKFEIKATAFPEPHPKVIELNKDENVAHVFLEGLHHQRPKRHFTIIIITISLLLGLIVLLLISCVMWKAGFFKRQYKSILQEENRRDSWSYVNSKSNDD
integrin α4β1 (VLA-4), sequence (P09055 21-798): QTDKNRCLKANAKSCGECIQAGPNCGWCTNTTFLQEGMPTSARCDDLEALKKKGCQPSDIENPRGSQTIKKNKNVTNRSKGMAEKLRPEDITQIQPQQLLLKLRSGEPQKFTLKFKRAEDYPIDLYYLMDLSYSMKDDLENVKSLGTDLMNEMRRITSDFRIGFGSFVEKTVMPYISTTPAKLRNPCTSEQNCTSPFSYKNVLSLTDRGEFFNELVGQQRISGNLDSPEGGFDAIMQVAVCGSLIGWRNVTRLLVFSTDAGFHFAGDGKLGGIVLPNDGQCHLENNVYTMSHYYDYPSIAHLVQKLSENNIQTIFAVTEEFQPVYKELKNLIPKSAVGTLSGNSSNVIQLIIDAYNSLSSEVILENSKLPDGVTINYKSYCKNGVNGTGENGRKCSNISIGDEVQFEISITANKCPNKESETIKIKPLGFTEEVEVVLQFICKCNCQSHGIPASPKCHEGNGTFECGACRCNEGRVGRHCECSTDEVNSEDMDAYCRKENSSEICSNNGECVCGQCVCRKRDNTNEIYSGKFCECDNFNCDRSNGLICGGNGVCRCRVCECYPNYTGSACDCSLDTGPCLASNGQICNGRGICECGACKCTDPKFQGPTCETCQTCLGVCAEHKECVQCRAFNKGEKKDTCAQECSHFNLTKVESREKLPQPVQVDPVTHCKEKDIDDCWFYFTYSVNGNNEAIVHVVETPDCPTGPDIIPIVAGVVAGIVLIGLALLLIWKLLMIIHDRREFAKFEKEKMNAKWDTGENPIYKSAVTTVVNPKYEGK

Compound	Fold higher tumor to background ratio than ^64Cu-CB-TE2A-LLP2A [1]	receptor concentration (Bmax) [2]	tissue uptake at 2 h ([3]; bone) [%ID/g]	tissue uptake at 2 h ([3]; kidney) [%ID/g]	tissue uptake at 2 h ([3]; liver) [%ID/g]	tissue uptake at 2 h ([3]; marrow) [%ID/g]	tissue uptake at 2 h ([3]; spleen) [%ID/g]	tissue to tissue ratio at 2 h ([3]; tumor / blood)	tissue to tissue ratio at 2 h ([3]; tumor / muscle)	tissue uptake at 2 h ([3]; tumor) [%ID/g]	Radiotracer uptake in tumor, spleen and bone in the presence of blocking agent [4]	Tumor to blood ratio [5]	Tumor to muscle ratio [5]
Cc1ccccc1NC(=O)Nc1ccc(CC(=O)N[C@@H](CCCCNC(=O)/C=C/c2cccnc2)C(=O)N[C@@H](CCCC(=O)O)C(=O)NC2(C(=O)NCCOCCOCCNC(=O)CCC(=O)NCCOCCOCCNC(=O)CCC(=O)N[C@@H](CCCCNC(=O)CN3CCCN4CCN(CCCN(CP(=O)(O)O)CC4)CC3)C(N)=O)CCCCC2)cc1 [^64Cu-CB-TE1A1P-LLP2A, metal not drawn]	more than 2 fold	471 fmol/mg and 471 ± 14 fmol/mg	6.2 ± 1.7	3.2 ± 0.4	2.3 ± 0.3	32.6 ± 19	17.9 ± 2.3	19.5 ± 3	13 ± 1.4	11.4 ± 2.3	significantly reduced		
Cc1ccccc1NC(=O)Nc1ccc(CC(=O)N[C@@H](CCCCNC(=O)/C=C/c2cccnc2)C(=O)N[C@@H](CCCC(=O)O)C(=O)NC2(C(=O)NCCOCCOCCNC(=O)CCC(=O)NCCOCCOCCNC(=O)CCC(=O)N[C@@H](CCCCNC(=O)CN3CCCN4CCN(CCCN(CC(=O)O)CC4)CC3)C(N)=O)CCCCC2)cc1 [^64Cu-CB-TE2A-LLP2A, metal not drawn, reference compound]		304 fmol/mg and 304 ± 18 fmol/mg										4.2 ± 1.4	5.5 ± 0.9
